Hits are enriched below; roughly 1.7% of the tested compounds scored in any of these assays.
APOBEC3A inh: inhibitors of human APOBEC3A DNA deaminase. inhibition, % at 20 µM. P31941. AID 493011. 330,000 tested, 0.41% active. recombinant A3A, FAM/TAMRA ssDNA deamination fluorescence;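 active means at least 40% inhibition at 20 µM here, with at most 30% in a related deaminase screen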;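 further: plate controls were A3A with DMSO for no effect and wells lacking A3A enzyme for full effect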
Target sequence (P31941 whole entry, looked up): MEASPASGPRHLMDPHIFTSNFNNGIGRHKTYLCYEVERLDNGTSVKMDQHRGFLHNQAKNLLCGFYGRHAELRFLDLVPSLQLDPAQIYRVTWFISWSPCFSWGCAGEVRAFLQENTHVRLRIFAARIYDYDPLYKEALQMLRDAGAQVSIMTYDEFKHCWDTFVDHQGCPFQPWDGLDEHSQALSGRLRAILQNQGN
C-LANA FP: inhibitors of KSHV LANA C-terminal domain DNA binding; AID 504423; inhibition, % at 9 µM; 340,000 tested, 0.078% active; MBP-C-LANA/FAM-LBS DNA binding, fluorescence polarization;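 active means highest replicate inhibition at or above 60% at 9 µM, even if other replicates fall short; inactive means all replicates below 60% inhibition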;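 further: 0% = neutral control wells and 100% = 4 µM acridine orange control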
A3G deaminase: inhibitors of human APOBEC3G DNA deaminase; Q9HC16; recombinant A3G, ssDNA deamination FAM/TAMRA fluorescence; inhibition, % at 20 µM; 330,000 tested, 0.28% active; AID 493012;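 active means inhibition of at least 40% at 20 µM, with no more than 30% in the related APOBEC3A deaminase screen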;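 further: plate controls were DMSO wells with A3G for no effect and wells lacking A3G enzyme for full effect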
Target sequence (Q9HC16 whole entry, looked up): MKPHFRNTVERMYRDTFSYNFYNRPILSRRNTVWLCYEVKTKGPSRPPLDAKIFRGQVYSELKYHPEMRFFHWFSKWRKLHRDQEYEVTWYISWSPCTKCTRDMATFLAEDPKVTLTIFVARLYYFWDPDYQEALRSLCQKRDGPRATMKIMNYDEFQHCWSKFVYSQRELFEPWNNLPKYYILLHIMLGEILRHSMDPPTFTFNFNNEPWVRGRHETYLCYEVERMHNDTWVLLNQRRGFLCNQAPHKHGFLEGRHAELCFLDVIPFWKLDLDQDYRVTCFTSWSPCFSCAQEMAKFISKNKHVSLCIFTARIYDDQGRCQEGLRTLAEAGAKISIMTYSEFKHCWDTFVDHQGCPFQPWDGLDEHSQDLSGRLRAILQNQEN
CAL PDZ FP-1: inhibitors of human CAL PDZ peptide binding | purified CAL PDZ, TMR-peptide fluorescence polarization, 1 h | inhibition, % at 24.9 µM | 300,000 tested, 0.92% active | AID 602252;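 active means mean inhibition of at least 30% with at least half of replicates also reaching 30%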;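 further: 0% = DMSO neutral control and 100% = excess unlabeled competitor peptide PRC23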
CAL PDZ FP-2: human CAL PDZ-peptide interaction inhibition. Q9HD26. purified CAL PDZ, TMR-peptide fluorescence polarization, 1 h. inhibition, % at 20 µM. 330,000 tested, 0.02% active. AID 504414;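 active means highest replicate inhibition of at least 40%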;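 further: plate controls were DMSO neutral control wells for no effect and unlabeled competitor peptide control wells for full effect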
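material = purified tagged CAL PDZ domain construct (CerCALP) | compound dosing = 20 µM, one dose | times = 1 h at RT | measured by = fluorescence polarization from S- and P-plane intensities, G-factor corrected | read-out = inhibition from polarization loss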
Keap1 Nrf2 FP: Keap1-Nrf2 (human) interaction inhibition; Q14145; Keap1 Kelch-Nrf2 peptide fluorescence polarization, 1536-well; inhibition, % at 9.4 µM; 340,000 tested, 0.15% active; in the data active means inhibition above about 12%;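 further: human Keap1 Kelch domain with fluorescein labeled Nrf2 9mer peptide probe; 0% = neutral control wells and 100% = peptide positive control; higher means more block of Keap1 binding to Nrf2 peptide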
APOBEC3A confirm: confirmation of human APOBEC3A DNA deaminase inhibitors. shares compounds with APOBEC3A inh. recombinant A3A, ssDNA deaminase UDG fluorescence assay. inhibition, % at 20 µM. 1,400 tested, 63% active. AID 493151;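 active means inhibition reaching a set limit, 80% of the first screen's cutoff, at 20 µM in any replicate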;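 further: plate controls were DMSO wells with A3A for no effect and wells lacking A3A enzyme for full effect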
UDG ctr A3A: UDG inhibition in APOBEC3A counter-screen; AID 504714; 1,000 tested, under 10 active; shares compounds with APOBEC3A inh; inhibition, % at 20 µM; UDG counterscreen, FAM/TAMRA uracil oligo fluorescence; call rule not given here
* hit, by the source's call; . = no result given; + = active, no number.

SMILES | APOBEC3A inh | C-LANA FP | A3G deaminase | CAL PDZ FP-1 | CAL PDZ FP-2 | Keap1 Nrf2 FP | APOBEC3A confirm | UDG ctr A3A
CCN(CC(=O)Nc1c(F)cccc1F)C(=O)Cc1c[nH]c2ccccc12 | -2.1 | -0.5 | -5.1 | 6.4 | 0.1 | -2.4 | . | .
CCCCC1=NN(C(=O)c2ccco2)C(O)(C(F)(F)F)C1 (centres undefined) | 2.6 | -0.4 | -1.3 | -1.1 | 1.0 | 2.2 | . | .
CC(=O)NC(CC(=O)NC1CCCCC1)c1ccccc1 (centres undefined) | 30.3 | 0.6 | -7.1 | -1.6 | 0.1 | -0.9 | . | .
Cc1cccc(C(=O)Nc2cccc3c2CCCC3)c1 | 1.0 | 1.1 | -3.5 | -1.0 | 0.6 | 0.0 | . | .
CCOc1ccc(-c2nc(C)c(C(C)=O)n2O)cc1 | -0.5 | 1.1 | -4.8 | . | -1.5 | -3.1 | . | .
COc1ccc(C)cc1NC(=O)C1CCCN(S(=O)(=O)c2cccnc2)C1 (centres undefined) | -2.7 | -0.1 | -7.2 | -2.8 | -2.4 | -0.8 | . | .
O=C(N1CCCC1)N1CCN(S(=O)(=O)c2ccccc2)CC1 | 0.6 | 3.4 | -4.0 | . | 0.4 | -1.8 | . | .
Cc1cc(C)n2c(SCC(=O)Nc3cc(S(=O)(=O)N(C)C)ccc3C)nnc2n1 | 40.1* | 0.1 | 3.0 | -3.1 | 0.0 | -4.2 | 23.4 | .
COc1ccc(C(=O)CCS(=O)(=O)c2ccc(C)cc2)cc1OC | -2.1 | 0.7 | -4.0 | -2.6 | -1.2 | -64.9 | . | .
C[N+]1(CC2COC3(CCCCC3)O2)CCCCC1 (centres undefined) | 67.9* | -0.2 | 24.5 | -3.8 | 0.0 | -1.6 | 73.6* | -3.1
Cc1cc(F)ccc1NC(=O)Cn1c(C)csc1=O | 18.9 | -0.3 | -5.5 | -0.7 | 0.7 | -4.3 | . | .
CCN(CC)Cc1c(C(=O)N/N=C/c2ccncc2)nnn1-c1nonc1N | -0.6 | -1.2 | 0.3 | -12.6 | -0.9 | -0.5 | . | .
COc1cccc(OCC(=O)Nc2ccccc2-c2ccccc2)c1 | -2.8 | 1.9 | -9.2 | 2.0 | -0.6 | -2.7 | . | .
CC(C)Oc1ccc(OCCSc2nc3ccccc3n2CC(=O)O)cc1 | 69.5* | -0.4 | 6.8 | -4.9 | 0.0 | -0.2 | 23.9 | .
CCCCCn1ccc(=N)cc1 | 62.2* | 3.0 | 28.4 | -2.1 | -0.6 | -0.3 | 71.8* | -3.4
Clc1ccc(/C=N/NC2=Nc3cccc4cccc2c34)cc1 | 1.1 | 1.4 | 0.2 | -2.6 | 0.6 | -6.8 | . | .
N/C(=N/OC(=O)c1cccc([N+](=O)[O-])c1)c1cccc([N+](=O)[O-])c1 | 47.3* | -1.2 | -3.8 | 0.3 | 0.2 | -2.9 | 6.9 | 5.3
COc1ccccc1OCCSc1nnc(CNC(=O)c2ccco2)n1C | 47.8* | 0.3 | 5.8 | 2.1 | 0.0 | -1.0 | 27.1 | .
Cc1ccccc1NC(=O)NNC(=O)CCc1ccccc1 | 40.5* | -0.2 | 0.4 | 8.2 | -0.5 | -1.4 | -1.5 | .
O=C(N/N=C\c1c(O)ccc2ccccc12)c1ccc(Cn2cccn2)o1 | -7.2 | 2.7 | -12.0 | 1.2 | 0.7 | -3.4 | . | .
Cc1ccc(N(Cc2cc3cccc(C)c3[nH]c2=O)S(=O)(=O)c2ccccc2)c(C)c1 | 54.3* | -0.6 | 22.4 | 6.8 | -2.1 | 0.6 | 66.6* | 0.7
C=CCN1C(=O)C2(/C(=C(\O)c3ccc4c(c3)OCCO4)C(=O)C(=O)N2CCCOC)c2ccccc21 (centres undefined) | -4.2 | -0.6 | -6.5 | 0.4 | -2.4 | -0.7 | . | .
COc1ccc(C(=O)NC(=S)NCc2ccc(-c3nc4ccccc4o3)cc2)cc1OC | 0.6 | -2.2 | -0.5 | -4.3 | -1.6 | -2.8 | . | .
Cc1ccc(/C=C2/SC(=S)N(C3CCCCC3)C2=O)o1 | 1.9 | 1.2 | 0.6 | -3.5 | -3.2 | -1.1 | . | .
C/C(O)=C(/C=NCC(=O)O)C(=O)Nc1nccs1 | -2.6 | -1.0 | -5.3 | -7.7 | -3.6 | -2.6 | . | .
SMILES | APOBEC3A inh | C-LANA FP | A3G deaminase | CAL PDZ FP-1 | CAL PDZ FP-2 | Keap1 Nrf2 FP | APOBEC3A confirm | UDG ctr A3A
CCC1=[N+](C)c2cccc3cccc(c23)N1C | 65.2* | -0.8 | 22.1 | -2.1 | -1.5 | -0.1 | 77.8* | -3.0
O=c1[nH]c(=O)n(CCc2ccc(F)cc2)c(O)c1C=NCc1ccc2c(c1)OCO2 | 68.3* | -1.2 | 19.6 | 5.3 | -0.3 | -2.7 | 1.5 | .
Cc1c(NC(=O)c2ccc(N3CCCC3)c([N+](=O)[O-])c2)cccc1-c1nc2ccccc2s1 | 3.8 | 2.5 | 2.5 | -0.6 | -1.8 | 0.4 | . | .
CC(NC(=O)CSc1nnc(CC(=O)Nc2ccc(Cl)c(Cl)c2)n1C)c1ccccc1 (centres undefined) | 46.9* | -0.4 | 14.7 | -2.3 | -2.2 | -1.8 | 47.9* | .
COc1ccc(-c2csc(=Nc3ccccc3)n2CCO)cc1 | -1.8 | 1.6 | -3.1 | . | -0.3 | 4.8 | . | .
N/C(=N/S(=O)(=O)c1ccccc1)c1cccc([N+](=O)[O-])c1 | 45.0* | 0.3 | -6.8 | 1.1 | -1.5 | -3.0 | -0.3 | 0.4
COC(=O)c1c(Sc2ccccc2)c2ccccc2n1C | 58.3* | 1.2 | 11.2 | 3.4 | -3.2 | -3.5 | 81.7* | 1.7
CC1=NOC(=O)/C1=C\c1ccc(-c2ccc(Br)cc2C(=O)O)o1 | 53.4* | 5.3 | 16.1 | 1.1 | 0.2 | -4.9 | + | 4.7
C[n+]1ccc(/C=C/c2cccs2)cc1 | 52.4* | -0.9 | 21.1 | 11.8 | 1.0 | 0.4 | 54.3* | .
CCC(CC)=C(C#N)C(=O)NC1CCCCC1 | 0.7 | -0.5 | 0.9 | -4.5 | -0.4 | -4.3 | . | .
CCN1CCN(c2ccc(S(=O)(=O)N3CCCCC3)cc2NC(=O)c2sccc2C)CC1 | 69.4* | 0.4 | 20.8 | 4.0 | -0.1 | 0.2 | 64.2* | -3.0
COc1ccc2c3c(cccc13)C(=O)N(O)C2=O | . | 1.0 | . | 0.9 | 0.0 | -1.8 | . | .
Cc1ccc(-n2c(O)c(C=Nc3ccc4c(c3)OCO4)c3ccccc3c2=O)cc1C | -0.2 | 1.2 | -2.4 | -1.3 | -2.7 | -2.0 | . | .
CCC[n+]1c(C)sc2c(OC)ccc(OC)c21 | 43.7* | -0.7 | 18.9 | 1.3 | 0.0 | -12.1 | 19.5* | -0.8
CC(=O)Nc1nnc(SCC(=O)NCCOc2ccccc2)s1 | 56.5* | 1.0 | 25.8 | -2.5 | -0.2 | 0.2 | 63.1* | -2.0
CC(=O)OCCCn1c(C)[n+](C)c2cc(Cl)c(Cl)cc21 | 87.0* | . | 18.9 | -2.7 | 0.4 | -4.2 | 72.9* | 2.0
COc1ccc2c(c1)c(=O)oc1cc(OCC(=O)N3CCc4ccccc4C3)ccc12 | 44.6* | 1.2 | 10.5 | -2.4 | -3.4 | -4.3 | 71.0* | -2.1
CC(=O)Nc1ccc2nc(SCC(=O)NCCOc3ccccc3)sc2c1 | -2.2 | 0.7 | 3.0 | 3.0 | -12.3 | -7.5 | . | .
